HUVEC prolif 384: blocks proliferation of human endothelial cells; hit rate 1.1% among 86,000; viability, % at 10 µM (by protocol); HUVEC proliferation, CellTiter-Glo luminescence, 72 h; hits give low values;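 active = viability at or below 30%; inactive = viability above 30%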;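 note: 100% = median luminescence of DMSO-only cell control wells on each plate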
H69AR inhibit: blocks growth of human H69AR lung tumor cells; AID 598; H69AR lung tumor viability, ATP luminescence, 72 h; hits give low values; viability, % at 10 µM; hit rate 6% among 85,000;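 active = viability at or below 40%; inactive = viability above 40%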;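 note: multidrug resistant small cell line overexpressing MRP-1 efflux transporter; 100% = mean luminescence of untreated control wells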
PTEN del growth: growth suppressors of cells with PTEN tumor suppressor deletion; HCT116 PTEN-null viability, CellTiter-Glo, 60 h; hits give low values; viability, % at 10 µM; hit rate 1.2% among 140,000; AID 827;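 active = viability at or below a set limit, 4 SD under the median of all tested compounds, cut at about 3.7% in these data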;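 note: PTEN knockout HCT116 line with beta catenin targeted HCT116 as companion control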
Lung fibro prol: blocks proliferation of human lung fibroblasts; LL 47 human lung fibroblast viability, ATP luminescence; hits give low values; viability, % at 10 µM; hit rate 1.1% among 85,000; AID 719;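 active = viability at or below 50% in the single dose screen; inactive = viability above 50%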;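 note: compound exposure lasted 72 h before the ATP readout; 100% = median luminescence of untreated cell-only wells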
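Benchmarks: Cell-only wells, no compound | Test system: LL 47 human lung fibroblasts, passage 12 or lower | Input: 1,150 cells/well | Measured by: CellTiter-Glo luminescence measuring cellular ATP | Medium: IMEM, 15% FBS supplement | Schedule: Overnight attachment after seeding, then 72 h compound exposure at 37 °C | Doses: Compound addition at 0.1% DMSO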
HCT116 bCat-KO: beta-catenin-lacking colon tumor cell growth suppression | hit rate 1.5% among 140,000 | HCT116 beta-catenin knockout viability, CellTiter-Glo, 60 h; hits give low values | viability, % at 10 µM;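 active = viability at or under a set limit, the compound median less 4 SD, cut at about 6% in these data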;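 note: 0% = Hyamine 1622 control at 20 µM and 100% = untreated cell control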
Active calls of the source: *; . = not tested or not shown. The sample as a whole holds a higher share of hits than the screen did.

SMILES	HUVEC prolif 384	H69AR inhibit	PTEN del growth	Lung fibro prol	HCT116 bCat-KO
CCOc1ccccc1NC(=O)CCSc1nc2n[nH]c(C)c2c(=N)n1-c1ccccc1Cl	52	6.5*	15	56	14
O=C(COc1ccccc1)Nn1cnc2ccccc21	93	102	98	100	89
O=C(CSc1nc2[nH]ncc2c(=O)n1-c1ccccc1)c1ccc2c(c1)OCCO2	56	17*	71	89	72
NS(=O)(=O)c1ccc(N2N=C(c3ccccc3)CC2c2cccc(F)c2)cc1 (centres undefined)	.	.	55	.	63
CCN(CC)S(=O)(=O)c1ccc(NC2CCCc3ccccc32)nc1 (centres undefined)	90	87	0.5*	94	0.6*
CC(=O)c1ccc(S(=O)(=O)N(Cc2cc3cc4c(cc3[nH]c2=O)OCCO4)CC2CCCO2)cc1 (centres undefined)	94	75	98	95	108
COC(=O)C1=C(C)N(Cc2ccco2)C(=O)N[C@@H]1c1cccc(C(F)(F)F)c1	.	.	0.7*	.	0.7*
COc1ccc(Nc2cc(C)nc3nc(C)nn23)cc1Cl	104	72	95	106	76
Cc1sc2c(=O)n3c(nc2c1C(=O)NCCCN1CCOCC1)CCCCC3	104	81	1.5*	101	107
O=C1CSC(c2ccccn2)N1Cc1cn2ccccc2n1 (centres undefined)	100	94	79	14*	79
O=C(N/N=C/c1ccco1)C1COc2ccccc2O1 (centres undefined)	.	.	96	.	90
CN(C)c1c([N+](=O)[O-])cc2[nH]c(=O)[nH]c2c1[N+](=O)[O-]	85	79	95	92	90
COc1ccc(S(=O)(=O)CCC(=O)N(C)c2ccc(OC)cc2OC)cc1	103	94	0.4*	103	0.5*
Cc1ccn2cc(CNC(=O)c3ccc(Br)o3)nc2c1	104	93	104	101	86
Cc1cccc(-n2nnc(C(=O)NC3CCCc4ccccc43)c2N)c1 (centres undefined)	67	19*	57	94	64
C=CCn1c(=N)n(CC(O)COc2ccccc2OC)c2ccccc21 (centres undefined)	79	75	75	94	60
CCOC(=O)c1cnc(-n2nc(C)cc2C)nc1Nc1ccc(N(C)C)cc1	56	3.0*	10	30*	10
CCOC(=O)CNS(=O)(=O)c1cc(-c2nnc(Nc3ccc4c(c3)OCO4)c3ccccc23)ccc1C	.	.	3.5*	.	3.6*
Cc1cccc(OCc2nc3ccccc3c(=O)n2N)c1	113	60	91	112	101
CC1(C(=O)Nc2nnc(C(C)(C)C)s2)Cc2ccccc2C(=O)O1 (centres undefined)	102	91	99	101	106
CCc1ccc(C2CC(c3cccc(Cl)c3)n3nc(N)nc3N2)cc1 (centres undefined)	97	38*	63	103	69
Cc1ccc(-n2c(C)c3c(C)nnc(C)c3c2C)cc1C	102	32*	8	93	4.0*
CC(=O)N1CCc2c(sc(NC(=O)C3CC3)c2-c2nc3ccccc3s2)C1	70	50	20	88	6.0*
N#CC1=C(N)C(C#N)(C#N)[C@H](c2ccoc2)[C@H]2CN(Cc3ccccc3)CC=C12	39	4.0*	85	69	89
O=C(Nc1cc(SCCO)cc([N+](=O)[O-])c1)c1ccco1	.	.	90	.	88
SMILES	HUVEC prolif 384	H69AR inhibit	PTEN del growth	Lung fibro prol	HCT116 bCat-KO
CCCCCCCCCCCCCCCC[n+]1cccc(C(=O)N(CC)CC)c1	.	.	1.5*	.	1.5*
O=C(CN(Cc1cccs1)C(=O)CSc1nnc(COc2ccccc2)o1)NC1CCCCC1	88	40*	84	91	83
CCOCCCNC(=O)CN1CCN(Cc2ccccc2C)C1=O	101	101	78	99	99
O=C(CN1CCN(S(=O)(=O)c2ccc(Cl)cc2)CC1)Nc1ccc2c(c1)OCCO2	88	67	98	104	93
Cc1ccc(-c2nn(CC(=O)NCc3ccco3)c(=O)c3ccccc23)cc1	81	22*	7	63	5.2*
O=C(NC1CCCC1)c1cnn2c(C(F)(F)F)cc(-c3ccco3)nc12	85	33*	62	78	68
Cn1c(N)c(C(=O)CCl)c(=O)n(C)c1=O	89	3.0*	94	76	85
N#CSCC(=O)c1cccc2ccccc12	.	.	101	.	87
Cc1ccccc1Oc1ccc(NC(=O)C2CC=CCC2C(=O)O)cc1 (centres undefined)	.	.	97	.	88
Cc1c(NC(=O)CSc2nc3c(cnn3-c3ccccc3)c(=O)[nH]2)c(=O)n(-c2ccccc2)n1C	95	87	101	95	98
CN(C)CCNc1oc(COc2ccc(-c3ccccc3)cc2)nc1C#N	40	15*	75	45*	88
COCCn1c(SCC#N)nnc1-c1ccc2c(c1)OCO2	91	92	108	97	102
Cc1occc1C(=O)N1N=C(C2CC2)CC1(O)C(F)(F)F (centres undefined)	103	91	86	101	91
CN(CC1CCCO1)S(=O)(=O)c1ccc(C(=O)Nc2nc(-c3ccccn3)cs2)cc1 (centres undefined)	45	55	8	42*	3.9*
COC(=O)c1cc(=O)n(Cc2ccc3c(c2)OCO3)c(=Nc2ccc(F)cc2)s1	60	7.9*	16	85	27
CCOC(=O)/C(=C\c1ccc([N+](=O)[O-])o1)NC(=O)c1ccccc1	69	81	46	86	49
COC(=O)NCCOC(=O)N(O)c1ccc(Br)cc1	.	.	103	.	107
O=C(Cc1ccc(Cl)cc1)NN1C(=O)c2ccccc2C1=O	.	.	111	.	99
COc1ccc(N(C)C2=NS(=O)(=O)c3ccccc32)cc1	59	17*	24	66	23
Cc1nn(-c2ccccc2)c(N)c1N=Nc1ccc(Cl)cc1	.	.	59	.	63
Cc1ccc(-n2c(SCC(=O)Nc3nccs3)nc3c(c2=O)SCC3)cc1	98	67	108	27*	92
CCCCC(=O)Nc1ccc(C(=O)NNC(=O)c2ccc(C)c(Br)c2)cc1	.	.	51	.	32
O=c1c2ccccc2nc(-c2ccco2)n1Cc1ccccc1	79	73	89	87	91
COC(=O)c1cc(=O)n(Cc2ccc3c(c2)OCO3)c(=Nc2ccccc2)s1	54	12*	15	89	21
C/C(=N\OCC(=O)NCC(F)(F)F)c1cc2ccccc2o1	.	.	102	.	99
O=C(c1ccc2c(c1)N(Cc1ccccc1)C(=O)c1ccccc1S2)N1CCCC1	102	29*	83	96	87
